One compound from ChEMBL document CHEMBL1671867, “Novel polymyxin derivatives carrying only three positive charges are effective antibacterial agents” (Antimicrob Agents Chemother, 2008) can be followed below.

≈ marks a conversion by molar mass, not a printed value.

Experiment [1] deals with Escherichia coli. The experiment is described as follows: Antibacterial activity against 5 x 10^5 CFU/ml Escherichia coli ATCC […] by Etest method by Etest in presence of 1 ug/ml NAB7061. Format: functional.
Experiment [2] relates to Acinetobacter baumannii. As to the kind of experiment: Antibacterial activity against Acinetobacter baumannii ATCC 19606 by Etest method in presence of 4 ug/ml NAB7070. Format: functional.
Experiment [3] has as its system Escherichia coli. The experiment is described as follows: microbe, parasite or virus in culture. Particulars: ATCC 25992.
In experiment [4] the test system is Escherichia coli. As to the kind of experiment: Antibacterial activity against 5 x 10^5 CFU/ml Escherichia coli ATCC 25992 in presence of 2 ug/ml NAB7061 by Checkerboard method. The format is functional.
In experiment [5] the test system is Acinetobacter baumannii. As to the kind of experiment: Antibacterial activity against Acinetobacter baumannii F264 by Etest method in presence of 0.5 ug/ml NAB739. The format is functional.
The subject of experiment [6] is Enterobacter cloacae. As to the kind of experiment: Antibacterial activity against Enterobacter cloacae ATCC 23355 […] by Etest method in presence of 1 ug/ml NAB7061. The format is functional.
The test system of experiment [7] is Escherichia coli. As to the kind of experiment: microbe, parasite or virus in culture. As to conditions: ATCC 25992. The source holds these as a separate data set.
In experiment [8] the test system is Escherichia coli. As to the kind of experiment: Antibacterial activity against Escherichia coli IH3080 by Etest method in presence of 2 ug/ml NAB7062. Format: functional.
The test system of experiment [9] is Escherichia coli. As to the kind of experiment: Antibacterial activity against 5 x 10^5 CFU/ml Escherichia coli ATCC […] by Etest method by Etest in presence of 8 ug/ml NAB7061. The format is functional.
Experiment [10] relates to Enterobacter cloacae. The experiment is described as follows: Antibacterial activity against Enterobacter cloacae ATCC 23355 […] by Etest method in presence of NAB7061. The format is functional.
For experiment [11], the system named is Klebsiella pneumoniae. The experiment is described as follows: Antibacterial activity against Klebsiella pneumoniae by Etest method in presence of 4 ug/ml NAB7064. Format: functional.
In experiment [12] the test system is Acinetobacter baumannii. As to the kind of experiment: Antibacterial activity against Acinetobacter baumannii ATCC 19606 by Etest method. Format: functional.
In experiment [13] the test system is Klebsiella pneumoniae. As to the kind of experiment: Antibacterial activity against Klebsiella pneumoniae ATCC 13883 by Etest method in presence of 1 ug/ml NAB7061. Format: functional. The method, boiled down: (§1)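 MICs of the antibiotic taken from E-strips on Mueller-Hinton agar, run both with and without peptide. […] Inoculum was prepared per the strip manufacturer, matching CLSI M2-A9.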

Experiment [14] concerns Escherichia coli. As to the kind of experiment: Antibacterial activity against Escherichia coli ATCC […] by Etest method in presence of 1 ug/ml NAB7061. The format is functional.
Experiment [15] concerns Escherichia coli. The experiment is described as follows: Antibacterial activity against Escherichia coli ATCC […] by Etest method in presence of 4 ug/ml NAB7064. The format is functional.
The next experiment relates to Klebsiella oxytoca. As to the kind of experiment: Antibacterial activity against Klebsiella oxytoca CCUG51683 by Etest method in presence of 4 ug/ml NAB7066. Format: functional.
Experiment [16] deals with Klebsiella pneumoniae. The experiment is described as follows: Antibacterial activity against Klebsiella pneumoniae ATCC 13883 by Etest method in presence of 2 ug/ml NAB7061. Format: functional. The method, boiled down: as §1

In the case of `CO[C@H]1/C=C/O[C@@]2(C)Oc3c(C)c(O)c4c(O)c(c(/C=N/N5CCN(C)CC5)c(O)c4c3C2=O)NC(=O)/C(C)=C\C=C\[C@H](C)[C@H](O)[C@@H](C)[C@@H](O)[C@@H](C)[C@H](OC(C)=O)[C@@H]1C` [RIFAMPIN], the MIC with Escherichia coli [1] stood at 0.19 µg/mL; in the experiment with Acinetobacter baumannii [2], 0.094 µg/mL; with Escherichia coli [3], 8 µg/mL (≈ 9.72 µM); in the experiment on Escherichia coli [4] it was 0.5 µg/mL; with Acinetobacter baumannii [5] it was 0.094 µg/mL; with Enterobacter cloacae [6], 8 µg/mL. Also, the MIC was 8 µg/mL (≈ 9.72 µM) against Escherichia coli [7]; 0.19 µg/mL in the experiment on Escherichia coli [8]; 0.006 µg/mL with Escherichia coli [9]; 0.26 µg/mL with Enterobacter cloacae [10]; 0.19 µg/mL in the experiment with Klebsiella pneumoniae [11]; 4 µg/mL (≈ 4.86 µM) in the experiment with Acinetobacter baumannii [12]. Besides, the MIC with Klebsiella pneumoniae [13] was determined as 1.5 µg/mL; in the experiment with Escherichia coli [14] it was 0.19 µg/mL; in the experiment on Escherichia coli [15], 0.016 µg/mL; in the experiment on Klebsiella oxytoca it was 0.012 µg/mL; with Klebsiella pneumoniae [16] it was 0.25 µg/mL.
